Assay outcomes: PubChem BioAssay, The Scripps Research Institute Molecular Screening Center
This is a sample that favours compounds with a hit; in the whole collection about 3.3% have one here.
SIAE inh – human SIAE inhibition, primary screen; inhibition, % at 9.66 µM; SIAE FP-Rh probe binding, fluorescence polarization; Q9HAT2; hit rate 0.69% among 370,000;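 active = inhibition above a cutoff: mean of compounds within the control limits plus 3 SD of those, cut at about 17% in these data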;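 also: 0% = plate median of compound wells and 100% = probe without SIAE protein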
TCR CD3 inh – blocks the human TCR-CD3 interaction | TAMRA-labeled TCR probe fluorescence, biochemical | inhibition, % at 9.4 µM | hit rate 0.37% among 360,000 | AID 651800;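 also: recombinant mutant TCR 2C K166C tagged with TAMRA read by polarization; 0% = receptor in buffer alone and 100% = receptor with positive control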
ABHD4 inh – inhibitors of mouse ABHD4; AID 720543; hit rate 0.54% among 370,000; inhibition, % at 8.92 µM; Q8VD66; purified mABHD4, FP-Rh probe fluorescence polarization;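 active = inhibition exceeding the mean over every tested compound plus 3 SD, cut at about 30% in these data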;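 also: 0% = plate median of compound wells and 100% = S159A mutant with DMSO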
Target sequence (Q8VD66 whole entry, looked up): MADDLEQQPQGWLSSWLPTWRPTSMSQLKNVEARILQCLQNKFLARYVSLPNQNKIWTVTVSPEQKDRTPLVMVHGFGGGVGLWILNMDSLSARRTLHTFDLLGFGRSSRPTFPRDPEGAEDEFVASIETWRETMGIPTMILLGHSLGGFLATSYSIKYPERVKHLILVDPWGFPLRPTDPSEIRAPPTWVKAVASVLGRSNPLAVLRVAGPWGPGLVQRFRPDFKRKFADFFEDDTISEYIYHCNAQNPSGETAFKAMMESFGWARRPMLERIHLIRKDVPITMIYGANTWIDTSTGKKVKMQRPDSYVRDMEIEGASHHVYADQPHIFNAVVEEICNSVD
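Test system: mABHD4 protein | Buffer or medium: HEPES pH 7.0 buffer, 150 mM NaCl, 0.01% Pluronic F-127 | Probe or stimulus: FP-Rh fluorescent activity-based probe, added after compound pre-incubation | Timing: Pre-incubation 45 min, probe exposure 60 min, at 25 °C | Technique: Fluorescence polarization, excitation 525 nm, emission 598 nm, BODIPY TMR filters | Repeats: Single well per compound (singlicate)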
PRMT1 FP inh – inhibitors of human PRMT1; hit rate 1.3% among 370,000; AID 652257; inhibition, % at 2.79 µM; recombinant PRMT1, activity-based probe fluorescence polarization;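 active = inhibition above about 21% made by adding two undisclosed values, limit read from the data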
Target sequence (Q99873 whole entry, looked up): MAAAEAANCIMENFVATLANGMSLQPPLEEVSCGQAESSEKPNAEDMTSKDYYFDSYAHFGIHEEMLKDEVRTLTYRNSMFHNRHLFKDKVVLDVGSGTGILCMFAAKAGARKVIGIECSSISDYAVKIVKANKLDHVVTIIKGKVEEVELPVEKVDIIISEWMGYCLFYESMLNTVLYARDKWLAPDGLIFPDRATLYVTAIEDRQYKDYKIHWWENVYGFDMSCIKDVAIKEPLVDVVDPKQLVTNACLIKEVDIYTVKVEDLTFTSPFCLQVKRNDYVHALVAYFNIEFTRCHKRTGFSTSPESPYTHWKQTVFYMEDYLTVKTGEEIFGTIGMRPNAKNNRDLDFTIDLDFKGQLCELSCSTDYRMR
rCAG RNA binder – r(CAG) repeat RNA binding | inhibition, % at 3 µM | TO-PRO-1 dye displacement fluorescence | hit rate 1.3% among 370,000 | AID 651821;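 active = inhibition above the plate cutoff, the mean of all test compounds on that plate plus 3 SD, cut at about 35% in these data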;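 also: 0% = DMSO alone and 100% = 100 µM mitoxantrone as full dye displacement; higher means more dye released from RNA so lower well fluorescence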
BSA TAMRA ctr – interferes with TAMRA-BSA probe, flagging TCR-CD3 hits. shares compounds with TCR CD3 inh. AID 652035. hit rate 10% among 1,200. inhibition, % at 9.4 µM. TAMRA-labeled BSA probe fluorescence counterscreen; in the data active = inhibition above about 23%;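 also: 0% = buffer low control and 100% = reference high control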
TCR-CD3 conf – confirmation of human TCR-CD3 interaction inhibitors | shares compounds with TCR CD3 inh | TAMRA-labeled TCR probe fluorescence binding assay | inhibition, % at 9.4 µM | hit rate 48% among 1,200
rCAG binder conf – r(CAG) RNA repeat binding, confirmation; shares compounds with rCAG RNA binder; TO-PRO-1 dye displacement fluorescence; inhibition, % at 3 µM; hit rate 70% among 4,300;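 active = inhibition above a per-plate cutoff, the mean inhibition of sample wells plus 3 SD, cut at about 35% in these data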;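 also: loss of TO-PRO-1 fluorescence as compound displaces dye from 1x1 AA loop RNA; 0% = DMSO only wells and 100% = 100 µM mitoxantrone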
DNA CAG counter – counter-screen for rCAG RNA binders: DNA CAG dye complex inhibitors | shares compounds with rCAG RNA binder | d(CAG) DNA oligo TO-PRO-1 dye displacement, fluorescence | inhibition, % at 3 µM | hit rate 94% among 4,300 | AID 652068;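 active = inhibition above its plate's cutoff, the mean test-well inhibition plus 3 SD, cut at about 4.8% in these data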;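 also: 0% = DNA dye mix with DMSO and 100% = 100 µM mitoxantrone; hits displace the dye from DNA and so lower well fluorescence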
dCAG dye DR – counter-screen for rCAG binders: inhibitors of DNA CAG TO-PRO-1 complex; IC50, µM; AID 686960; DNA CAG/GTC duplex TO-PRO-1 dye displacement fluorescence; shares compounds with rCAG RNA binder; hit rate 20% among 250; in the data active = IC50 below about 10 µM
PRMT1 confirm – confirmation of human PRMT1 inhibitors. shares compounds with PRMT1 FP inh. recombinant His-PRMT1, activity-based probe fluorescence polarization. inhibition, % at 2.79 µM. hit rate 42% among 3,300. AID 687036;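 active = mean inhibition across replicates above the hit cutoff derived for the earlier primary screen, cut at about 22% in these data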
ABHD4 confirm – ABHD4 (mouse) inhibition, FP confirmation | shares compounds with ABHD4 inh | inhibition, % at 8.92 µM | purified mABHD4, FP-Rh probe fluorescence polarization | AID 720658 | hit rate 55% among 1,800;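 active = mean inhibition across replicates above the hit cutoff set in the primary screen, cut at about 30% in these data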;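 also: 0% = wild-type ABHD4 with DMSO and 100% = catalytically dead S159A mutant with DMSO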
SIAE confirm – human SIAE inhibition, confirmation; shares compounds with SIAE inh; SIAE FP-Rh activity-based probe, fluorescence polarization; inhibition, % at 9.66 µM; hit rate 13% among 2,300; AID 1117263;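 active = mean inhibition of the replicates above the hit cutoff set in the primary screen, cut at about 17% in these data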;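 also: 0% = SIAE with DMSO and probe and 100% = probe without SIAE; inhibitors lower polarization as more probe stays unbound to SIAE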
* hit, by the source's call. Rule as the data show it, unless noted: active = inhibition above about 19%; inactive = the rest.

How did O=C1CCCC(O)=C1N=Nc1c(Cl)cc(C(F)(F)F)cc1Cl do in these assays?
SIAE inh: 88.8*; TCR CD3 inh: 26.5*; ABHD4 inh: 62.1*; PRMT1 FP inh: 3.8; rCAG RNA binder: -2.0; BSA TAMRA ctr: -6.9; TCR-CD3 conf: -2.8; ABHD4 confirm: -3.0; SIAE confirm: 3.7

Results for CN=CC1=C(O)CC(C)(C)CC1=O ?
SIAE inh: 6.3; TCR CD3 inh: -0.1; ABHD4 inh: 12.6; PRMT1 FP inh: 0.5; rCAG RNA binder: -2.6

How did CCCCCCCCN1C(=O)[C@@H](CC(=O)NCCCOC)C[C@@]2(C(=O)OC)C1=C[C@H](C(C)C)O[C@@H]2C1CC1 do in these assays?
SIAE inh: 6.6; ABHD4 inh: 0.4; PRMT1 FP inh: -3.7; rCAG RNA binder: 0.0

Results for O=C(N/N=C/c1cc(Br)cc(Br)c1O)c1cccc(N2CCCC2=O)c1 ?
SIAE inh: 40.7*; TCR CD3 inh: 36.7*; ABHD4 inh: 12.3; PRMT1 FP inh: -0.3; rCAG RNA binder: 10.5; BSA TAMRA ctr: -13.9; TCR-CD3 conf: 47.6*; SIAE confirm: 19.9*

How did COC(=O)[C@]12C[C@H](CC(=O)NCCc3ccccc3OC)C(=O)N(CCc3ccc(OC)c(OC)c3)C1=C[C@H](C1CCCC1)O[C@@H]2C do in these assays?
SIAE inh: -4.0; ABHD4 inh: -12.2; PRMT1 FP inh: -0.3; rCAG RNA binder: 4.7

What do the screens show for `CN(CCC#N)C(=O)COC(=O)c1c2c(nc3ccccc13)/C(=C\c1ccco1)CC2`?
SIAE inh: 18.7*; TCR CD3 inh: 33.5*; ABHD4 inh: 44.9*; PRMT1 FP inh: 31.5*; rCAG RNA binder: 65.1*; BSA TAMRA ctr: -11.1; TCR-CD3 conf: 34.0*; rCAG binder conf: 57.2*; DNA CAG counter: 30.9*; PRMT1 confirm: 20.3; ABHD4 confirm: -9.4; SIAE confirm: 5.8

Results for Cc1ccc(N2C(N)=C(C#N)C(c3cccs3)C3=C2CC(C)(C)CC3=O)cc1 (stereo unspecified) ?
SIAE inh: -1.6; TCR CD3 inh: -14.1; ABHD4 inh: -6.7; PRMT1 FP inh: 2.6; rCAG RNA binder: -0.1

How did COc1ccc(S[C@]2(C(=O)N3CCOCC3)CC(=O)N(C(=O)CCc3ccccc3)[C@@H]2c2ccc(OC)cc2)cc1 do in these assays?
SIAE inh: -4.3; ABHD4 inh: -4.0; PRMT1 FP inh: 11.8; rCAG RNA binder: 8.5

What do the screens show for `Nc1cnccc1C(=O)O`?
SIAE inh: 20.0*; TCR CD3 inh: 64.7*; ABHD4 inh: 85.5*; PRMT1 FP inh: 70.9*; rCAG RNA binder: -45.1; BSA TAMRA ctr: 32.7*; TCR-CD3 conf: 25.2*; PRMT1 confirm: 14.3; ABHD4 confirm: 21.7; SIAE confirm: 4.7

How did C[C@@H]1CN([C@H](C)CO)C(=O)c2c(c3ccccc3n2C)-c2ccccc2CO[C@H]1CN(C)Cc1ccccc1 do in these assays?
SIAE inh: -2.0; TCR CD3 inh: -5.6; ABHD4 inh: 1.7; PRMT1 FP inh: 2.5; rCAG RNA binder: 5.2

How did COc1cccc2c1C(=O)c1c(O)c3c(c(O)c1C2=O)C[C@@](O)(C(=O)CO)C[C@@H]3OC1CC(N)C(O)C(C)O1 (stereo partly specified) do in these assays?
SIAE inh: 53.6*; TCR CD3 inh: 125.2*; ABHD4 inh: 75.5*; PRMT1 FP inh: 140.8*; rCAG RNA binder: 10.3; BSA TAMRA ctr: 155.7*; TCR-CD3 conf: 126.0*; ABHD4 confirm: 54.6*; SIAE confirm: 54.6*

What do the screens show for `Cc1cccc(NC(=O)CSc2nnc(Cn3cnc4ccccc43)o2)c1`?
SIAE inh: -0.4; TCR CD3 inh: 3.3; ABHD4 inh: 3.4; PRMT1 FP inh: -4.3; rCAG RNA binder: -1.4

Results for COc1ccc(-c2cc(C(F)(F)F)c3c(N)c(C(=O)NCCSC)sc3n2)cc1 ?
SIAE inh: -5.5; TCR CD3 inh: -0.8; ABHD4 inh: 0.2; PRMT1 FP inh: 2.9; rCAG RNA binder: -1.8

What do the screens show for `Oc1ccc(/C=N/Nc2ccnc3cc(Cl)ccc23)c(O)c1O`?
SIAE inh: 41.1*; TCR CD3 inh: 19.7*; ABHD4 inh: 38.3*; PRMT1 FP inh: 14.8; rCAG RNA binder: 38.1*; BSA TAMRA ctr: -16.2; TCR-CD3 conf: 21.9*; rCAG binder conf: 59.5*; DNA CAG counter: 28.5*; dCAG dye DR: inactive; ABHD4 confirm: 55.8*; SIAE confirm: 33.3*

What do the screens show for `O=C1NC(Cc2ccc(O)cc2)c2nc3cc(F)ccc3c(=O)n2-c2cc3ccccc3cc21` (stereo unspecified)?
SIAE inh: -25.2; TCR CD3 inh: -1.1; ABHD4 inh: -31.1; PRMT1 FP inh: -1.3; rCAG RNA binder: 10.5

Results for CN(CCO)c1ccc2c(c1)Oc1ccccc1CN(Cc1cn(Cc3cccc(C(F)(F)F)c3)nn1)S2(=O)=O ?
SIAE inh: 1.2; ABHD4 inh: -0.4; PRMT1 FP inh: -0.3; rCAG RNA binder: 3.1

What do the screens show for `CCO/C(C)=N/Oc1cccc(N(C)C)c1`?
SIAE inh: 22.9*; TCR CD3 inh: 25.9*; ABHD4 inh: 43.1*; PRMT1 FP inh: 14.8; rCAG RNA binder: 3.2; BSA TAMRA ctr: 10.4; TCR-CD3 conf: 2.5; SIAE confirm: 12.3

What do the screens show for `Oc1ccc(-c2csc(Nc3cccc4ccccc34)n2)cc1O`?
SIAE inh: 25.5*; TCR CD3 inh: 10.4; ABHD4 inh: 21.3; PRMT1 FP inh: 6.7; rCAG RNA binder: 53.9*; rCAG binder conf: 54.9*; DNA CAG counter: 33.7*; SIAE confirm: -3.1

How did Cc1cc2cc(CNC(=O)Nc3cccc(Cl)c3)ccc2n1C do in these assays?
SIAE inh: 26.1*; TCR CD3 inh: 55.3*; ABHD4 inh: 46.1*; PRMT1 FP inh: 10.1; rCAG RNA binder: 20.8; BSA TAMRA ctr: 5.4; TCR-CD3 conf: 0.7; ABHD4 confirm: -10.1; SIAE confirm: -5.5

How did COc1cc(/C=N/N=C(N)N)ccc1OCc1ccc(Cl)cc1 do in these assays?
SIAE inh: 1.7; TCR CD3 inh: 0.1; ABHD4 inh: 12.9; PRMT1 FP inh: -2.9; rCAG RNA binder: 28.1
